High-throughput results from PubChem BioAssay.
An excerpt weighted towards active compounds, which were near 2.2% of everything screened.
697 NFkB inh: lowers PMA/ionomycin-induced NF-kB signal in 697 B cells; 330,000 tested, 0.33% active; inhibition, % at 4 µM; AID 435022; 697 B-cell NF-kB luciferase reporter, 16 h; in the data active = inhibition above about 35%
NR2E3 ag-1: activates human NR2E3 receptor; 360,000 tested, 0.35% active; Q9Y5X4; CHO-S Gal4-NCOR/VP16-NR2E3 two-hybrid, luciferase; inhibition of corepressor binding, % at 3.98 µM;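 active = inhibition above the mean of all tested compounds plus 3 SD, cut at about 70% in these data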;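 also: 0% = DMSO with NR2E3 transfected cells and 100% = cells lacking NR2E3 construct; higher means lower luciferase signal from less NR2E3 corepressor binding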
Jurkat NFkB inh: lowers PMA/ionomycin-induced NF-kB signal in Jurkat cells; inhibition, % at 4 µM; PMA/ionomycin-induced NF-kB luciferase reporter, luminescence; 330,000 tested, 0.53% active; AID 435003; in the data active = inhibition above about 50%
miR122 inh: blocks miR-122 activity in Huh7 sensor cells. activation (reporter increase), % at 12.5 µM. 340,000 tested, 0.3% active. Huh7 miR-122 Renilla luciferase sensor, 48 h; neutral wells = 0, positive control = 100;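 active = mean replicate activation score at least 90 and every replicate individually at or above 90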;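 also: higher luciferase means less miR-122 activity so hits act as miR-122 inhibitors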
FGF22 binding: FGF22 (human) thermal shift binding; 340,000 tested, 1.5% active; Q9HCT0; activity (Tm shift, normalised), % at 9.99 µM; recombinant FGF22 thermal shift, SYPRO orange fluorescence; percent of sucrose octasulfate shift, DMSO zero; AID 651658;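 active = mean Tm shift, scaled 0 neutral to 100 positive control, at about 1.3% or above, every replicate too, limit read from the data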
Target sequence (Q9HCT0 whole entry, looked up): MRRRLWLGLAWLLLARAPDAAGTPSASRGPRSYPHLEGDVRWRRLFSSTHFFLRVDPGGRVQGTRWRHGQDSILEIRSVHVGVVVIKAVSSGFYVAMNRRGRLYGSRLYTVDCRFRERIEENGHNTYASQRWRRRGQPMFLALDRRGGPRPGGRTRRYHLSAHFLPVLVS
NR2E3 ag-2: agonists of human nuclear receptor NR2E3; inhibition of corepressor binding, % at 4.78 µM; AID 2300; 320,000 tested, 0.12% active; GST-NR2E3/biotin-RetCOR TR-FRET, 1536-well;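 active = percent inhibition above the cutoff of mean plus 3 SD of all tested compounds, set per screening campaign, cut at about 20% in these data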;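 also: 0% = DMSO wells and 100% = biotin wells as full block of FRET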
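Material – GST-tagged NR2E3 plus biotinylated RetCOR corepressor · Quantity – NR2E3 fusion 1.35 nM · Times – 5 h incubation at 4 °C · Medium – pH 7.5 Tris-based buffer · Technique – TR-FRET, Eu(K)-anti-GST donor, streptavidin-D2 acceptor, ex 340, em 617/671 nm · Benchmarks – high control biotin, low control 0.6% DMSO · Format – 1536-well plates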
The depositor's hits bear a star; . = no result shown; [ ] = dose if it differs, or a comment.

SMILES	697 NFkB inh	NR2E3 ag-1	Jurkat NFkB inh	miR122 inh	FGF22 binding	NR2E3 ag-2
C[C@H]1CN([C@@H](C)CO)C(=O)c2cc(-c3ccncc3)cnc2O[C@H]1CN(C)C(=O)Cc1cccnc1	.	.	.	-6[16.7 µM]	0	.
Cc1cccc(C)c1NC(=O)CN(C)c1ccc(C(F)(F)F)cn1	0	-5	-6	3	43*	2
Cc1nc2cc(-c3ccccc3)sc2c(=O)n1N	9	-69	35	.	0	2
Clc1ccc(-c2nnc3c4ccccc4nc(N4CCOCC4)n23)cc1Cl	-25	-37	0	7	.	0
CCCCC(C(=O)O)C(C)CC(=O)Nc1nncs1 (configuration not stated)	14	-10	6	5	43*	0
Cc1cc(C)c(S(C)(=O)=O)c(NN)n1	10	-9	-15	.	44*	3
CC(C)NC(=O)N(C)C[C@@H]1Oc2ccc(NC(=O)NC3CCCCC3)cc2C(=O)N([C@H](C)CO)C[C@H]1C	.	.	.	-3[16.7 µM]	0	.
COc1cc(/C=N/NC(=O)CCn2nnc3ccccc32)ccc1O	6	-13	-2	.	0	-3
O=C(Nc1ccccc1)c1ccc(Br)o1	10	-19	-30	.	0	1
C=CCn1c(CNC(=O)c2ccccc2F)nnc1SCc1nc2ccccc2c(=O)[nH]1	10	-17	7	-7	43*	2
COc1ccc(-c2nnn(CC(=O)N(CCO)C(C(=O)NC3CCCC3)c3ccncc3)n2)cc1 (configuration not stated)	11	-11	5	-3	43*	1
C=CCSc1ncc(C(=O)OCC)c(N)n1	-29	-33	-28	.	43*	0
CC(=O)Nc1cccc(NC(=O)c2ccc(COc3ccccc3)cc2)c1	-71	-138	-149	-5	43*	.
C[C@@H]1CCCCO[C@@H](CN(C)C(=O)NC2CCCCC2)[C@H](C)CN([C@H](C)CO)C(=O)c2cc(NC(=O)c3ccncc3)ccc2O1	.	.	.	-8[16.7 µM]	0	.
C/C=C/c1ccc([C@H]2[C@@H](C#N)N(C(=O)Cc3ccccn3)[C@@H]2CO)cc1	.	.	.	.	0	.
Nc1[nH]ncc1-c1ccccc1	6	0	-2	-10	44*	5
C[C@@H]1CN([C@@H](C)CO)C(=O)c2cccc(N(C)C)c2O[C@@H]1CN(C)Cc1ccncc1	.	.	.	-6[16.7 µM]	0	.
CO[C@H]1CN(C)C(=O)c2cc(NS(C)(=O)=O)ccc2OC[C@@H](C)N(Cc2ccccn2)C[C@H]1C	.	.	.	-5[16.7 µM]	.	.
Cc1noc(C)c1S(=O)(=O)Nc1ccc2c(c1)C(=O)N([C@H](C)CO)C[C@@H](C)[C@@H](CN(C)Cc1ccncc1)OCCCC[C@@H](C)O2	.	.	.	-4[16.7 µM]	1	.
CC(C)(C)c1nnc2sc(SCC(=O)N3CCc4ccccc43)nn2c1=O	-10	-4	0	-7	43*	1
CC(Nc1ccccc1N1CCCCC1)C(=O)N1CCc2ccccc21 (configuration not stated)	23	-20	3	-2	43*	-1
CN(c1cccc(NC(=O)c2ccc(C(C)(C)C)cc2)c1)S(C)(=O)=O	-65	-118	-73	-4	43*	0
O=c1c(Cc2ccc(F)cc2)c(O)ccn1CCc1cnc[nH]1	4	-9	6	.	43*	-2
O=C(C[C@@H]1CC[C@@H](NC(=O)CC2CC2)[C@@H](CO)O1)NCC(F)(F)F	.	.	.	12[16.7 µM]	0	.
O=C(NCCOc1nc(N2CCCCC2)nc(N2CCCCC2)n1)Nc1ccccc1	-8	-1	-4	-4	44*	-1
SMILES	697 NFkB inh	NR2E3 ag-1	Jurkat NFkB inh	miR122 inh	FGF22 binding	NR2E3 ag-2
Cc1noc(C)c1NC(=O)N[C@H]1CC[C@H](CC(=O)N2CCCCC2)O[C@H]1CO	.	.	.	.	0	.
COCC(=O)N1CCC2(CC1)CN(Cc1cccc(F)c1)[C@@H](CO)c1c2c2ccc(OC)cc2n1C	.	.	.	.	0	.
O=C(Nc1nc(-c2nc3ccccc3s2)cs1)c1ccco1	-63	-88	-36	4	0	-161
CCCNC(=O)C[C@H]1C[C@H]2c3cc(NC(=O)c4ccc5c(c4)OCO5)ccc3O[C@H]2[C@H](CO)O1	.	.	.	2[16.7 µM]	0	.
COC(=O)[C@]1(Cc2ccccc2)N[C@H](CN(C)C(=O)c2ccc(C)cc2)[C@@H]2C(=O)N(C)C(=O)[C@@H]21	8	-6	-6	.	43*	.
C/C=C/c1ccc2c(c1)O[C@H](CN(C)C(=O)CN1CCOCC1)[C@@H](C)CN([C@@H](C)CO)S2(=O)=O	.	.	.	3[16.7 µM]	0	.
COc1cc2nc(=S)n3[nH]c(COc4ccccc4C)nc3c2cc1OC	-1	-11	9	-3	.	6
O=C(CCCCCCCC(=O)c1ccccc1)c1ccccc1	-6	1	3	.	44*	3
O=C(C[C@H]1C=C[C@H](NC(=O)Cc2ccccn2)[C@@H](CO)O1)NCCc1ccncc1	.	.	.	.	0	.
COc1ccc(NC(=O)Nc2ccc3c(c2)CC(=O)N([C@H](C)CO)C[C@@H](C)[C@H](CN(C)S(=O)(=O)c2cn(C)cn2)O3)cc1	.	.	.	-5[16.7 µM]	0	.
